# “Also recorded” adds a separate entry of the source.
# Experiments:
# [1] = Urinary excretion after single oral doses of BI 409306; format: in vivo, human; conditions: for fe0–4: urine 0 h to 4 h, geometric mean (gCV%)
# Summary of the method: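 Drug amounts were measured by HPLC-MS/MS, giving amounts and fractions excreted per interval. Dose proportionality of Ae0–4 was tested by linear regression in EMs and by a mixed-effects linear model in PMs, with a 95% CI on the slope.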
# [2] = system: healthy male subjects; test: Safety and tolerability; format: in vivo, human
# Summary of the method: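 Randomized, double-blind, placebo-controlled single-dose escalation, 3:1 active:placebo (six and two per group). Males 21–50 y, BMI 18.5–29.9 kg m−2, CYP2C19 EMs or PMs, dosed four per day ≥1 h apart, ≥5 days between levels. Monitored AEs, laboratory tests, physical exam, vital signs, cardiac monitoring, 12-lead ECG and 16-item Bond–Lader 100 mm mood VAS. Investigators rated tolerability on a four-point scale. Descriptive statistics.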
# [3] = preclinical studies; cited from earlier work
# [4] = Plasma pharmacokinetics after single rising oral doses of BI 409306; format: in vivo, human; conditions: for AUC0–∞ ratio of tablet to solution: EM; for Cl F^−1: geometric mean (gCV%)
# Summary of the method: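 Healthy males (21–50 y), CYP2C19-genotyped as homozygous EMs or PMs, given single oral doses after a ≥10 h fast: solution 0.5–5 mg, tablets 10–350 mg; PMs given 10 mg, then 100 mg tablet. Tablet/solution crossover at 5 and 50 mg. Plasma sampled −2 h to 24 h (48, 72 h if ≥10 mg). HPLC-MS/MS with isotope-labelled internal standard. Noncompartmental analysis; log-scale ANOVA for formulation and genotype.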
# [5] = system: rat hippocampal slices; conditions: cited from earlier work
# [6] = system: patients with mild-to-moderate probable AD; conditions: cited from earlier work
# [7] = single oral dose 2 mg sol EM (n = 6)
# [8] = single oral dose 5 mg sol EM (n = 6)
# [9] = single oral dose 5 mg tab EM (n = 6)
# [10] = single oral dose 10 mg tab EM (n = 6)
# [11] = single oral dose 10 mg tab PM (n = 6)
# [12] = single oral dose 50 mg sol EM (n = 8)
# [13] = single oral dose 50 mg tab EM (n = 6)
# [14] = single oral dose 100 mg tab EM (n = 5)
# [15] = single oral dose 100 mg tab PM (n = 6)
# [16] = single oral dose 200 mg tab EM (n = 6)
# [17] = single oral dose 350 mg tab EM (n = 6)
# [18] = after administration of 50 mg tablets
# [19] = dose levels of 10 mg and 100 mg
smiles,measurement,setting,value
O=c1[nH]c(Cc2ccccn2)nc2c1cnn2C1CCOCC1 [BI 409306],urinary excretion of BI 409306,[1]; CYP2C19 EMs,< 2 % of the dose
same,dose proportionality exponent β of the power model for Ae0–4,"[1]; CYP2C19 EMs, entire dose range, 95% CI: 0.98, 1.12",1.05
same,urinary excretion of BI 409306,[1]; CYP2C19 PMs,up to 2.68 % of the dose
same,fe0–4,[1]; [7],0.483 (46.5) %
same,fe0–4,[1]; [8],0.583 (26.0) %
same,fe0–4,[1]; [9],0.611 (24.2) %
same,fe0–4,[1]; [10],0.461 (60.2) %
same,fe0–4,[1]; [11],1.30 (14.3) %
same,fe0–4,[1]; [12],0.594 (48.1) %
same,fe0–4,[1]; [13],0.523 (56.9) %
same,fe0–4,[1]; [14],0.597 (53.0) %
same,fe0–4,[1]; [15],1.78 (23.3) %
same,fe0–4,[1]; [16],0.676 (48.8) %
same,fe0–4,[1]; [17],0.786 (24.0) %
same,AE: Dizziness,[2]; 2 mg sol EM (n = 6),1 (16.7) n (%)
same,AE: Gastrointestinal disorders,[2]; 2 mg sol EM (n = 6),1 (16.7) n (%)
same,AE: Headache,[2]; 2 mg sol EM (n = 6),1 (16.7) n (%)
same,AE: Nausea,[2]; 2 mg sol EM (n = 6),1 (16.7) n (%)
same,AE: Nervous system disorders,[2]; 2 mg sol EM (n = 6),2 (33.3) n (%)
same,AE: Headache,[2]; 5 mg tab EM (n = 6),1 (16.7) n (%)
same,AE: Nervous system disorders,[2]; 5 mg tab EM (n = 6),1 (16.7) n (%)
same,AE: Diarrhoea,[2]; 10 mg tab PM (n = 6),1 (16.7) n (%)
same,AE: Gastrointestinal disorders,[2]; 10 mg tab PM (n = 6),1 (16.7) n (%)
same,AE: Headache,[2]; 10 mg tab PM (n = 6),2 (33.3) n (%)
same,AE: Nervous system disorders,[2]; 10 mg tab PM (n = 6),2 (33.3) n (%)
same,AE: Cardiac disorders,[2]; 50 mg tab EM (n = 6),1 (16.7) n (%)
same,AE: Extrasystoles,[2]; 50 mg tab EM (n = 6),1 (16.7) n (%)
same,AE: Palpitations,[2]; 50 mg tab EM (n = 6),1 (16.7) n (%)
same,AE: Chromatopsia,[2]; 100 mg tab PM (n = 6),1 (16.7) n (%)
same,AE: Eye disorders,[2]; 100 mg tab PM (n = 6),2 (33.3) n (%)
same,AE: Headache,[2]; 100 mg tab PM (n = 6),2 (33.3) n (%)
same,AE: Nervous system disorders,[2]; 100 mg tab PM (n = 6),2 (33.3) n (%)
same,AE: Photopsia,[2]; 100 mg tab PM (n = 6),1 (16.7) n (%)
same,AE: Presyncope,[2]; 100 mg tab PM (n = 6),1 (16.7) n (%)
same,AE: Headache,[2]; 200 mg tab EM (n = 6),1 (16.7) n (%)
same,AE: Nervous system disorders,[2]; 200 mg tab EM (n = 6),2 (33.3) n (%)
same,AE: Photophobia,[2]; 200 mg tab EM (n = 6),1 (16.7) n (%)
same,AE: Photopsia,[2]; 200 mg tab EM (n = 6),2 (33.3) n (%)
same,AE: Somnolence,[2]; 200 mg tab EM (n = 6),1 (16.7) n (%)
same,AE: Blurred vision,[2]; 350 mg tab EM (n = 6),1 (16.7) n (%)
same,AE: Cardiac disorders,[2]; 350 mg tab EM (n = 6),1 (16.7) n (%)
same,AE: Chromatopsia,[2]; 350 mg tab EM (n = 6),1 (16.7) n (%)
same,AE: Dry mouth,[2]; 350 mg tab EM (n = 6),1 (16.7) n (%)
same,AE: Gastrointestinal disorders,[2]; 350 mg tab EM (n = 6),2 (33.3) n (%)
same,AE: Nausea,[2]; 350 mg tab EM (n = 6),1 (16.7) n (%)
same,AE: Nervous system disorders,[2]; 350 mg tab EM (n = 6),1 (16.7) n (%)
same,AE: Photophobia,[2]; 350 mg tab EM (n = 6),1 (16.7) n (%)
same,AE: Photopsia,[2]; 350 mg tab EM (n = 6),2 (33.3) n (%)
same,AE: Sinus tachycardia,[2]; 350 mg tab EM (n = 6),1 (16.7) n (%)
same,AE: Somnolence,[2]; 350 mg tab EM (n = 6),1 (16.7) n (%)
same,dose up to which generally safe and well tolerated,[2]; CYP2C19 EM healthy male subjects,up to 350 mg
same,subjects with headache,"[2]; CYP2C19 EMs treated with BI 409306, all dose groups",three
same,subjects with photophobia/increased sensitivity to light,"[2]; CYP2C19 EMs, all dose groups",three
same,subjects with photopsia/flashing lights,"[2]; CYP2C19 EMs, all dose groups",five
same,dose up to which generally safe and well tolerated,[2]; CYP2C19 PM healthy male subjects,up to 100 mg
same,subjects with headache,[2]; CYP2C19 PMs treated with BI 409306 (10 mg and 100 mg),four
same,intensity of AEs,[2]; all AEs,mild to moderate
same,"B&L VAS scores: effects on mood, vigilance or stress levels",[2]; data not shown,no clinically relevant effects; also recorded: did not reveal any clinically relevant effects
same,"abnormalities in laboratory results, ECG findings or vital signs",[2]; exception: one episode of transient sinus tachycardia,No relevant abnormalities
same,overall safety and tolerability,"[2]; healthy male subjects, single rising doses",generally safe and well tolerated
same,onset of nervous system and eye disorder AEs after administration,[2]; most frequently reported AEs,20 to 30 min
same,time within which AEs mostly resolved,[2]; nervous system and eye disorders,1 to 2 h
same,serious AEs,"[2]; single doses 0.5–350 mg, EMs and PMs",No serious AEs occurred; also recorded: No serious AEs were reported
same,highest (maximum) tolerated dose,"[2]; single oral dose, CYP2C19 EMs",350 mg
same,memory performance,[3],improved memory performance
same,AUC0–∞ ratio of tablet to solution,"[4]; 5 mg dose, 90% CI: 87.6%, 111%",98.5%
same,ratio (CYP2C19 PM to EM) of Cmax,"[4]; 10 mg dose, 90% CI: 125%, 401%",224%
same,ratio (CYP2C19 PM to EM) of AUC0–∞,"[4]; 10 mg dose, 90% CI: 291%, 843%",496%
same,AUC0–∞ ratio of tablet to solution,"[4]; 50 mg dose, 90% CI: 59.6%, 119%",84.2%
same,ratio (CYP2C19 PM to EM) of Cmax,"[4]; 100 mg dose, 90% CI: 124%, 421%",228%
same,ratio (CYP2C19 PM to EM) of AUC0–∞,"[4]; 100 mg dose, 90% CI: 254%, 677%",415%
same,"reduction of gMean AUC, tablet versus oral solution",[4]; [18],approximately 16%
same,"reduction of gMean Cmax, tablet versus oral solution",[4]; [18],approximately 20%
same,time following dose within which BI 409306 was eliminated,[4]; all DGs,≤ 24 h
same,AUC0–∞ in CYP2C19 PMs compared with EMs,[4]; [19],4.1–5.0 fold
same,Cmax in CYP2C19 PMs compared with EMs,[4]; [19],2.2–2.3 fold
same,Cl F^−1,[4]; single oral dose 0.5 mg sol EM (n = 6),6770 (50.4) ml min^−1
same,Cl F^−1,[4]; [7],5130 (41.3) ml min^−1
same,Cl F^−1,[4]; [8],3490 (27.0) ml min^−1
same,Cl F^−1,[4]; [9],3540 (32.2) ml min^−1
same,Cl F^−1,[4]; [10],5580 (69.8) ml min^−1
same,Cl F^−1,[4]; [11],1120 (35.5) ml min^−1
same,Cl F^−1,[4]; single oral dose 25 mg tab EM (n = 6),3810 (49.4) ml min^−1
same,Cl F^−1,[4]; [12],4130 (42.9) ml min^−1
same,Cl F^−1,[4]; [13],4970 (82.0) ml min^−1
same,Cl F^−1,[4]; [14],3660 (68.5) ml min^−1
same,Cl F^−1,[4]; [15],882 (21.4) ml min^−1
same,Cl F^−1,[4]; [16],2730 (44.4) ml min^−1
same,Cl F^−1,[4]; [17],2350 (17.1) ml min^−1
same,synaptic plasticity (LTP),[5],enhancement of LTP
"C[C@@H]1CN(Cc2ncccn2)C[C@H]1c1nc2c(cnn2C2CCOCC2)c(=O)[nH]1 [PF‐04447943, 6‐[(3S,4S)‐4‐methyl‐1‐(pyrimidin‐2‐ylmethyl)pyrrolidin‐3‐yl]‐1‐(tetrahydro‐2H‐pyran‐4‐yl)‐1,5‐dihydro‐4H‐pyrazolo[3,4‐d]pyrimidin‐4‐one]",incidence of severe AEs,[6],comparable to that with placebo

# Reference: paper PMC5061793 (British Journal of Clinical Pharmacology, 2016)
